Screening results deposited in PubChem by several laboratories.
The sample as a whole holds a higher share of hits than the screen did.
XBP1 UPR activ: adaptive UPR (XBP1) activation. CHO-XBP1 luciferase reporter, IRE1-XBP1 UPR activation, luminescence; percent of tunicamycin response, DMSO as zero. activation, % at 20 µM. 0.33% of 330,000 active. AID 463104;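 active means versus positive control, 20 µM dose yields 30% or more activation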
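Signal: luciferase luminescence; Assay system: CHO-XBP1 luciferase reporter cells; Amount: one thousand reporter cells per well; Dosing: 20 µM single concentration, DMSO 1%; Benchmarks: high control tunicamycin 10 µg/mL final, low control DMSO vehicle only; Schedule: 6 h compound exposure at 37 °C, 5% CO2; Evaluation: percent activation relative to tunicamycin reference.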
Fh CTSL1 inh: counter-screen for PFM18AAP inhibitors: inhibitors of F. hepatica cathepsin L1; recombinant F. hepatica cathepsin L1, Z-Leu-Arg-MCA fluorescence; inhibition, % at 5.96 µM; 0.49% of 300,000 active; AID 1906;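 active means inhibition above the mean of all tested compounds plus 3 SD, set per screening campaign, cut at about 17% in these data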
UCH37 DUB inh: inhibitors of human deubiquitinating enzyme UCH37. inhibition, % (concentration not given with the values). purified proteasome/UCH37, Ub-AMC cleavage fluorescence. 0.33% of 330,000 active;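 active means mean inhibition over replicate wells above about 20%, limit read from the data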
Target sequence (Q9Y5K5 whole entry, looked up): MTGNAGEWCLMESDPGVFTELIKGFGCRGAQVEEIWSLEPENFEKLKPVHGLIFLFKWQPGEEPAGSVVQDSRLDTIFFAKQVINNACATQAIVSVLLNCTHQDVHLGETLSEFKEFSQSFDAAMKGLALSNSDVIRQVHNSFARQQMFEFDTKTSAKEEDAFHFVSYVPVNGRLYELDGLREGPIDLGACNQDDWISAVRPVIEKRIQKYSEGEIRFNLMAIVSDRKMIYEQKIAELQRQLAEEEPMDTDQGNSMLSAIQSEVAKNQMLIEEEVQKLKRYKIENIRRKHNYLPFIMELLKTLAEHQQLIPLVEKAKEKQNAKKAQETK
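system = Proteasome-associated human UCH37 deubiquitinase | amount = 0.15 nM proteasome as dispensed | medium = pH 7.4 Tris-HCl (50 mM) with ovalbumin, ATP-MgCl2, DTT | incubation = 30 min preincubation with enzyme, 25 min cleavage at room temperature | detection = AMC fluorescence 355/460 nm | read-out basis = percent inhibition | controls = no-proteasome and no-compound wells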
CHOP inh: CHOP inhibition in unfolded protein response. CHO-K1 CHOP-promoter luciferase, tunicamycin-induced, 15-18 h. inhibition, % at 10 µM. 3.8% of 220,000 active. AID 2732;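 active means compounds that reduced the stress-induced luciferase reporter signal by more than about 70% of percent inhibition, limit read from the data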
CHOP UPR activ: apoptotic UPR (CHOP) activation. CHO-CHOP luciferase reporter, luminescence; percent of tunicamycin response over DMSO baseline. 0.34% of 330,000 active. activation, % at 10 µM;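 active means at 10 µM dose, activation of 40% or more, normalized to positive control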
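assay system = CHO CHOP reporter cells | amount = 500 CHO-CHOP cells per well | buffer or medium = F12 with 10% FBS | incubation = 16-18 h cell attachment, then 6 h compound exposure, 37 °C | detection = luminescence read with Steady-Glo | read-out = percent activation relative to tunicamycin control | controls = tunicamycin high control, DMSO low control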
Hits are given with their value; 0 = inactive; - = no result given.

SMILES	XBP1 UPR activ	Fh CTSL1 inh	UCH37 DUB inh	CHOP inh	CHOP UPR activ
Cc1cccc(NC(=O)c2nc[nH]c2C(=O)Nc2cccc(C)c2)c1	0	0	0	87	0
CC(=O)Oc1c(C)cc(Cl)cc1C(=O)Nc1ccc([N+](=O)[O-])cc1Cl	0	0	0	92.4	0
CC(c1ccccc1)N1C(=O)/C(=C/c2ccncc2)SC1=S (stereo not drawn)	0	0	0	86	0
CCOC(=O)/C(C#N)=C1\Nc2ccccc2N=C1N(CC(C)C)CC(C)C	0	0	0	77	0
Cc1nn(-c2ccccc2)c(C)c1/C=N/NC(=O)c1cc(-c2ccc(Cl)s2)[nH]n1	0	0	-	0	0
C/C(=C\C(=O)c1ccc(Br)cc1)NCc1ccccc1	0	0	0	0	0
O=C(NCCC1=CCCCC1)Nc1ccc2nsnc2c1	0	24.4	0	0	0
Cc1ccc(-c2nnn(CC(=O)N(Cc3cccs3)C(C(=O)NC(C)(C)C)c3ccc(C)o3)n2)o1 (stereo not drawn)	0	0	0	76	0
COc1ccccc1/C=C/C=N/n1c(C2CCCCC2)n[nH]c1=S	0	0	-	93.5	0
CC(C)[C@H](NC(=O)c1ccccc1)C(=O)OCC(=O)c1ccc(S(=O)(=O)N2CCCCC2)cc1	0	34.7	-	-	0
COc1ccc(Cl)cc1NC(=O)CSc1nnc(COc2ccccc2)n1C	0	0	0	79.9	0
COc1cccc(-c2nc3ccccc3s2)c1	0	0	0	73	0
O=C(NN=Cc1cnc(N2CCOCC2)s1)c1ccccc1	-	-	0	-	-
O=C(CCS(=O)(=O)c1ccccc1)NCc1ccccc1	0	31	0	-	0
CC(C)(C)c1ccc(C(=O)Nc2ccccc2C(=O)NCCN2CCOCC2)cc1	0	0	0	-	0
CN(C)c1ccc(NC(=O)C(=O)C2C(=O)Nc3ccccc32)cc1 (stereo not drawn)	0	0	0	0	0
O=C(NCCc1ccccc1)C(c1cccs1)N(C(=O)CCl)c1ccc(Cl)cc1 (stereo not drawn)	0	0	0	111	0
O=C(Nc1ccccc1NC(=O)c1ccco1)c1ccccc1	0	0	0	-	0
CCOC(=O)c1c(NC(=O)CSc2ncnc3ccccc23)sc(C(C)=O)c1C	0	0	0	75	0
CC(=O)C1=C(O)C(=O)N(c2cc(C(C)(C)C)on2)C1c1ccc(C(C)C)cc1 (stereo not drawn)	0	0	0	72	0
CCCCCCOc1ccc(C=c2sc(=C(C#N)C(=O)NCc3ccco3)n(-c3ccccc3)c2=O)cc1	-	-	0	-	-
O=C(NCc1cccc(Cl)c1)c1cnn2c1NC(c1ccco1)CC2C(F)(F)F (stereo not drawn)	0	0	0	91	0
N#CC1=C(N)n2c(sc(=Cc3cccs3)c2=O)=C(C#N)C1c1cccs1 (stereo not drawn)	-	-	0	-	-
COc1ccc(/C=C/C(=O)Nc2cc(C(F)(F)F)ccc2Cl)cc1	0	0	0	74	0
CC1CCCC(NC(=O)c2cn(C)c3ccc(S(=O)(=O)N4CCCC4)cc3c2=O)C1C (stereo not drawn)	0	0	-	80	0
SMILES	XBP1 UPR activ	Fh CTSL1 inh	UCH37 DUB inh	CHOP inh	CHOP UPR activ
Cc1ccccc1OCC(=O)NN=Cc1ccncc1	-	-	0	-	-
CC(=NOC(=O)c1ccccc1F)c1nccs1	-	-	0	-	-
CCOC(=O)c1nn(-c2ccc(OC)cc2)c(=O)c2c(N)scc12	0	0	0	0	0
O=C(NN=Cc1ccc(O)c(O)c1)NN=Cc1ccc(O)c(O)c1	-	-	0	-	-
Cc1ccc(C)c(NC(=S)NNC(=O)c2csc3c2CCCC3)c1	0	0	0	0	0
CCOC(=O)C(C#N)=NNc1ccc(S(=O)(=O)Nc2nc(C)cc(C)n2)cc1	-	-	0	-	-
CCN(CC)CCN(C(=O)c1cc2c(ccc3ccccc32)oc1=O)c1nc2cc3c(cc2s1)OCCO3	210	0	0	-	0
CCOc1ccc2oc(C(=O)OCC(=O)NC(=O)NC3CCCC3)c(C)c2c1	0	0	0	73	0
Cc1noc(/C=C/N(C)C)c1S(=O)(=O)N1CCC(C(=O)Nc2ccc(Cl)cc2)CC1	0	0	0	-	0
Cc1cc(N2CCN(C)CC2)nc2ccc(NC(=S)N3CCCCC3)cc12	-	-	0	0	-
Cc1ccc(Cn2nc(C)c(C=NNC(=O)c3cccnc3)c2C)cc1	-	-	0	-	-
Cc1ccc(NC(=O)Cn2cncc2-c2ccc([N+](=O)[O-])cc2)cc1C	0	0	0	81	0
COC(=O)CSc1c(-c2ccccc2)c2cc(Cl)ccc2[nH]c1=O	0	0	0	80	0
CC(C)(C)c1csc(NC(=O)c2ccncc2)n1	0	0	0	0	0
Cc1ccc(-c2nnn(CC(=O)N(Cc3cccs3)C(C(=O)NC(C)(C)C)c3ccco3)n2)o1 (stereo not drawn)	0	0	0	0	0
